Consider eight molecules from publication PMC9730744 (ACS Omega, 2022).

Broadly, the LD50 is the dose expected to kill half of the subjects tested. In general, IC50 refers to the concentration that inhibits the measured activity by half.

Molecules are shown by their SMILES. Marks after values point to notes of the source that are not given here.

In data set [1] the test system is rat synovial cells. Description: LDH activity assay of synovial cells in vitro. It counts as cell-based. The following applies: for LDH activity ± SD: 1 μM, supernatant of rat synovial cells, 48 h; for LDH content in the supernatant / damage to synovial cells (in words): compared with the normal group. The procedure, abridged:
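Log-phase rat synovial cells (2 × 10⁴/well) were cultured 48 h at 37 °C, 5% CO₂. They then received test compound at graded concentrations, methotrexate, or DMSO vehicle for 48 h. Plates were centrifuged 10 min, and supernatant LDH was assayed with a kit. Activity (U/L) = [(OD sample − OD control)/([…] − OD blank)] × 0.2 mM × 1000. Three independent experiments, each in triplicate.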

The nature of data set [2]: Acute toxicity test in mice. The following applies: both, mouse, in vivo, po. The method in brief:
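Single oral gavage of 0.4 mL test substance to SPF mice (18–22 g) after 1-week acclimatization at 22 ± 2 °C on a 12 h light/dark cycle. Mice were randomized into 10 groups, half male and half female, fasted 8 h before dosing and 2 h after. Mortality, death time and signs of poisoning were recorded over 14 days, and LD50 was taken as the acute toxicity measure.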

Data set [3] relates to rat synovial cells. Description: Morphology of rat synovial cells in vitro. The conditions noted are these: 1 μM, 48 h, Figure 3. It is filed as cell-based. The procedure, abridged:
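Synovial cells at 70–80% confluence were detached with 0.25% trypsin and seeded at 5000 cells/well in 24-well plates. Groups received test compound (1 μM), methotrexate (1 μM) or DMSO, with an untreated normal group. After 48 h culture, morphology was examined by cell imaging analysis.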

For data set [4], the system named is TLR4, MyD88, NF-κB, and IκB in rat synovial cells. Description: TLR4/NF-κB signaling pathway protein expression in rat synovial cells. It counts as cell-based. The conditions noted are these: 1 μM, LPS 1 μg·mL^–1, compared with the LPS group, p < 0.01. The procedure, abridged:
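Synovial cells (5000/well) were cultured 24 h, stimulated with LPS (1 μg·mL⁻¹) for 24 h, then treated with test compound at 1 μM for 24 h. Cells were fixed in 4% fixative for 45 min, permeabilized with 0.25% Triton for 15 min and blocked with 5% BSA for 10 min. Rabbit anti-rat primaries (1:100 or 1:200) were applied overnight at 4 °C, then FITC goat anti-rabbit (1:400, 30 min, 37 °C) and DAPI (1:800). Read-out was mean fluorescence intensity.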

Data set [5] has as its system CFA-induced arthritis in rats. Description: Complete Freund's adjuvant induced arthritis in rats. The following applies: for IL-6 content in serum after treatment / TNF-α content in serum after treatment: high dose (100 mg·kg^–1·d^–1) and low dose (50 mg·kg^–1·d^–1); for IL-6 content in serum after treatment: Figure 4c; for TNF-α content in serum after treatment: Figure 4d; for change of paw volume before and after treatment: oral. It counts as in vivo, rat. The method in brief: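 SPF adult rats (200 ± 20 g) were acclimatized 2 weeks at 22 ± 3 °C and 40–70% humidity. Arthritis was induced with 0.1 mL CFA injected 2 cm from the tail root; the normal group received saline. From day 14 after induction, rats were dosed orally at 50 or 100 mg·kg⁻¹·d⁻¹ daily for 14 days. Paw volume was measured by toe volume meter before induction and on dosing days 1 and 14.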

In data set [6] the test system is TNF-α, IL-1β, and IL-6 in rat synovial cells. Description: Inflammatory cytokines in the rat synovial cell supernatant. The conditions noted are these: 1 μM, LPS 1 μg·mL^–1, compared with the LPS group, p < 0.01. It is filed as cell-based. The method in brief: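 After 24 h they were stimulated with LPS (1 μg·mL⁻¹) for 24 h, then treated with test compound or methotrexate at 1 μM for 24 h. Supernatant was centrifuged at 3000 rpm for 15 min, and TNF-α, IL-1β and IL-6 were measured by ELISA. Three independent experiments, each in triplicate.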

For data set [7], the system named is rat synovial cells. The following applies: read-out: IC50, growth of synovial cells; cited from earlier work.
Setting [8] is: 50 mg·kg^–1·d^–1 for 14 days, Figure 4a.

Consider `O=C1C=C2CC[C@@H](C(=O)O)CC2C(=O)C1` (stereo partly drawn) [Compound 21], for which, in data set [1], the “LDH activity ± SD” value worked out at 297.79 ± 49.6 U/L and the “LDH content in the supernatant / damage to synovial cells (in words)” value (“LDH content in the supernatant / damage” below) is given as “little damage to synovial cells”.

Turning to `CCOC(=O)[C@@H]1CCC2=CC(=O)CC(=O)C2C1` (stereo partly drawn) [Compound 23], the LD50 at 14 days in data set [2] came out at 2307 ± 7.37 mg/kg. In data set [1], the “LDH activity ± SD” value is listed as 342.78 ± 22.74 ^c U/L and the “LDH content in the supernatant / damage” value is listed as “little damage to synovial cells”. Moreover, the “morphology of rat synovial cells” value in data set [3] is reported as “significant concentration dependence on synovial cell injury”.

With `O=C1C=C2CC[C@@H](C3CCC(=O)CC3)CC2C(=O)C1` (stereo partly drawn) [Compound 28, (7R)-7-(4-oxocyclohexyl)-6,7,8,8a-tetrahydronaphthalene-1, 3 (2H, 5H)-dione], in data set [1], the “LDH activity ± SD” value is on record as 375.29 ± 17.87 ^c U/L and the “LDH content in the supernatant / damage” value is “little damage to synovial cells”. The “morphology of rat synovial cells” value in data set [3] is “significant concentration dependence on synovial cell injury”.

In the case of `O=C1C=C2CC[C@@H](O)CC2C(=O)C1` (stereo partly drawn) [Compound 32, (7R)-7-hydroxy-6,7,8,8a-tetrahydronaphthalene-1, 3 (2H, 5H)-dione], in data set [4], the “expression of MyD88” value was “significantly downregulated”, the “expression of NF-κB” value is on record as “significantly downregulated”, the “expression of TLR4” value is “significantly downregulated” and the “expression of the IκB protein” value was “significantly upregulated”. Besides, in data set [5], the “IL-6 content in serum after treatment” value was “basically at a low level” and the “TNF-α content in serum after treatment” value is given as “decreased”. Further, the “change of paw volume before and after treatment” value (“change” for short) in data set [5] (setting [8]) is reported as “little change”. Further, the “change” value in data set [5] (100 mg·kg^–1·d^–1 for 14 days, Figure 4b) is reported as “hardly changed”. This molecule displayed an LD50 at 14 days in data set [2] of 2658 ± 9.06 mg/kg. In data set [1], the “LDH activity ± SD” value was 307.02 ± 30.86 ^c U/L and the “LDH content in the supernatant / damage” value was “little damage to synovial cells”. Also, in data set [3], the “morphology of rat synovial cells” value was “significant concentration dependence on synovial cell injury”. In addition, in data set [6], the “content of IL-1β in the supernatant” value is given as “significantly decreased”, the “content of IL-6 in the supernatant” value is listed as “significantly decreased” and the “content of TNF-α in the supernatant” value was “significantly decreased”.

For `CC(=O)N[C@@H]1CCC2=CC(=O)CC(=O)C2C1` (stereo partly drawn) [Compound 33], in data set [1], the “LDH activity ± SD” value is 264.24 ± 27.71 U/L and the “LDH content in the supernatant / damage” value is reported as “little damage to synovial cells”.

The molecule `O=C1C=C2CCC(F)(F)CC2C(=O)C1` (stereo not drawn) [Compound 36, 7,7-difluoro-6,7,8,8a-tetrahydronaphthalene-1,3 (2H, 5H)-dione] had an LD50 at 14 days in data set [2] of 2709 ± 8.63 mg/kg. For the same molecule, in data set [1], the “LDH activity ± SD” value is 292.07 ± 31.56 U/L and the “LDH content in the supernatant / damage” value is reported as “little damage to synovial cells”. Also, the “morphology of rat synovial cells” value in data set [3] is “significant concentration dependence on synovial cell injury”.

Consider `CC(C)[C@H]1CC[C@]2(C)C(=O)CCC(=O)C=C12` [Dysodensiol K], for which the IC50 in data set [7] was 11.8 ± 0.23 µM.

Regarding `CN(Cc1cnc2nc(N)nc(N)c2n1)c1ccc(C(=O)N[C@@H](CCC(=O)O)C(=O)O)cc1` [methotrexate, reference compound], in data set [4], the “expression of MyD88” value is reported as “significantly downregulated”, the “expression of NF-κB” value is reported as “significantly downregulated”, the “expression of TLR4” value was “significantly downregulated” and the “expression of the IκB protein” value is recorded as “significantly upregulated”. In addition, in data set [5], the “IL-6 content in serum after treatment” value is reported as “basically at a low level” and the “TNF-α content in serum after treatment” value is given as “decreased”. Also, the “change” value in data set [5] (setting [8]) was “significant volume change”. The molecule also displayed an LD50 at 14 days in data set [2] of 1368 ± 5.34 mg/kg. Besides, in data set [1], the “LDH activity ± SD” value is 438.75 ± 11.50 ^c U/L and the “LDH content in the supernatant / damage” value is recorded as “significantly increased”. For the same molecule, the “morphology of rat synovial cells” value in data set [3] is given as “significantly damaged”. For the same molecule, in data set [6], the “content of IL-1β in the supernatant” value is recorded as “significantly decreased”, the “content of IL-6 in the supernatant” value is “significantly decreased” and the “content of TNF-α in the supernatant” value is “significantly decreased”.
